≈ marks a conversion by molar mass, not a printed value. Calls of active or inactive are those of the source. The rule behind the calls is not given here.
The molecules below were run on Mycobacterium tuberculosis (assay: Antimicrobial activity against Mycobacterium tuberculosis H37Rv incubated for 48 hrs by microdilution broth method).
Assay type: functional

Question: How did the MIC turn out when O=C1CC(Oc2ccc(C(F)(F)F)cc2)N1C(=O)NCc1ccccc1 (racemic) was run?
Answer: 125 µg/mL (≈ 343 µM)

Question: Which MIC does the source give for O=C1CC([Se]c2ccccc2)N1C(=O)NCc1ccccc1 (racemic) here?
Answer: 25 µg/mL (≈ 69.6 µM)

Question: For C#CCCCC(=O)N1C(=O)CC1Sc1ccccc1 (racemic), which MIC is on record?
Answer: 45 µg/mL (≈ 165 µM)

Question: With O=C1CC(Sc2ccccc2)N1C(=O)NC(c1ccccc1)c1ccccc1 (racemic) as the molecule, how does the MIC read?
Answer: 50 µg/mL (≈ 129 µM)

Question: With O=C1CC(Sc2ccccc2)N1C(=O)NC1c2ccccc2-c2ccccc21 (racemic) as the molecule, how does the MIC read?
Answer: > 100 µg/mL

Question: With O=C1CC(Sc2ccccc2)N1C(=O)Nc1cccc2ccccc12 (racemic) as the molecule, how does the MIC read?
Answer: 25 µg/mL (≈ 71.8 µM)

Question: O=C1CC(Sc2ccc(F)cc2)N1C(=O)NC(c1ccccc1)c1ccccc1 (racemic) was tested. Which MIC did it give?
Answer: > 100 µg/mL

Question: For O=C1CC(Sc2ccc(F)cc2)N1C(=O)NCC(c1ccccc1)c1ccccc1 (racemic), which MIC is on record?
Answer: > 100 µg/mL

Question: Which MIC does the source give for CCNC(=O)N1C(=O)CC1Sc1ccc(F)cc1F (racemic) here?
Answer: > 100 µg/mL

Question: For CC(NC(=O)N1C(=O)CC1Sc1ccccc1)c1cccc2ccccc12 (racemic), which MIC is on record?
Answer: > 100 µg/mL

Question: How did the MIC turn out when O=C1CC(Sc2ccc(F)cc2F)N1C(=O)NCc1ccccc1F (racemic) was run?
Answer: 50 µg/mL (≈ 136 µM)

Question: How did the MIC turn out when COc1ccccc1CNC(=O)N1C(=O)CC1Sc1ccc(F)cc1F (racemic) was run?
Answer: ≥ 100 µg/mL

Question: For O=C1CC(Sc2ccc(F)cc2F)N1C(=O)Nc1ccccc1F (racemic), which MIC is on record?
Answer: 25 µg/mL (≈ 71 µM)

Question: How did the MIC turn out when O=C1CC(Sc2ccc(F)cc2Cl)N1C(=O)NC(c1ccccc1)c1ccccc1 (racemic) was run?
Answer: 50 µg/mL (≈ 113 µM)

The molecules below were run on Escherichia coli (assay: Antimicrobial activity against broad spectrum beta-lactamase producing Escherichia coli MISC 206 incubated for 48 hrs by microdilution broth method).
Assay type: functional, organism-based
Method in brief: (§1)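 Stocks in DMSO were diluted at least 10-fold into Mueller-Hinton broth, then 2-fold serially diluted in MH from 500 to 15.6 μg/ml. Bacteria were added, with DMSO-only dilution controls, and incubated at 37 °C for 48 h. Growth was scored at 24 and 48 h. MIC was the lowest concentration with no growth. Run in quadruplicate.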

Question: With O=C1CC(Sc2cccc(F)c2)N1C(=O)NCc1ccccc1 (racemic) as the molecule, how does the MIC read?
Answer: inactive

These molecules were tested on Acinetobacter baumannii (assay: Antimicrobial activity against extended spectrum beta-lactamase and carbapenemase producing Acinetobacter baumannii L187 incubated for 48 hrs by microdilution broth method).
Assay type: functional, organism-based
Method in brief: as §1

Question: How did the MIC turn out when O=C1CC(Sc2cccc(F)c2)N1C(=O)NCc1ccccc1 (racemic) was run?
Answer: inactive

The molecules below were run on Escherichia coli (assay: Antimicrobial activity against Escherichia coli ATCC 25922 incubated for 48 hrs by microdilution broth method).
Assay type: functional, organism-based
Method in brief: as §1

Question: For O=C1CC(Sc2cccc(F)c2)N1C(=O)NCc1ccccc1 (racemic), which MIC is on record?
Answer: inactive

The molecules below were run on Escherichia coli (assay: Antimicrobial activity against extended spectrum beta-lactamase and carbapenemase producing Escherichia coli ESBL L109 incubated for 48 hrs by microdilution broth method).
Assay type: functional, organism-based
Method in brief: as §1

Question: How did the MIC turn out when O=C1CC(Sc2cccc(F)c2)N1C(=O)NCc1ccccc1 (racemic) was run?
Answer: inactive

Each molecule was assayed on Citrobacter freundii (assay: Antimicrobial activity against AmpC producing Citrobacter freundii CITRO 21 incubated for 48 hrs by microdilution broth method).
Assay type: functional, organism-based
Method in brief: as §1

Question: Which MIC does the source give for O=C1CC(Sc2cccc(F)c2)N1C(=O)NCc1ccccc1 (racemic) here?
Answer: inactive

These molecules were tested on Acinetobacter baumannii (assay: Antimicrobial activity against extended spectrum beta-lactamase and carbapenemase producing Acinetobacter baumannii L185 incubated for 48 hrs by microdilution broth method).
Assay type: functional, organism-based
Method in brief: as §1

Question: How did the MIC turn out when O=C1CC(Sc2cccc(F)c2)N1C(=O)NCc1ccccc1 (racemic) was run?
Answer: inactive

Each molecule was assayed on Klebsiella pneumoniae (assay: Antimicrobial activity against AmpC producing Klebsiella pneumoniae KLEB 249 incubated for 48 hrs by microdilution broth method).
Assay type: functional, organism-based
Method in brief: as §1

Question: Which MIC does the source give for O=C1CC(Sc2cccc(F)c2)N1C(=O)NCc1ccccc1 (racemic) here?
Answer: inactive

The molecules below were run on Acinetobacter baumannii (assay: Antimicrobial activity against extended spectrum beta-lactamase and carbapenemase producing Acinetobacter baumannii L186 incubated for 48 hrs by microdilution broth method).
Assay type: functional, organism-based
Method in brief: as §1

Question: O=C1CC(Sc2cccc(F)c2)N1C(=O)NCc1ccccc1 (racemic) was tested. Which MIC did it give?
Answer: inactive

These molecules were tested on Klebsiella pneumoniae (assay: Antimicrobial activity against extended spectrum beta-lactamase and carbapenemase producing Klebsiella pneumoniae KPC L133 incubated for 48 hrs by microdilution broth method).
Assay type: functional, organism-based
Method in brief: as §1

Question: Which MIC does the source give for O=C1CC(Sc2cccc(F)c2)N1C(=O)NCc1ccccc1 (racemic) here?
Answer: inactive

Each molecule was assayed on Escherichia coli (assay: Antimicrobial activity against extended spectrum beta-lactamase producing Escherichia coli MISC 262 incubated for 48 hrs by microdilution broth method).
Assay type: functional, organism-based
Method in brief: as §1

Question: Which MIC does the source give for O=C1CC(Sc2cccc(F)c2)N1C(=O)NCc1ccccc1 (racemic) here?
Answer: inactive

Each molecule was assayed on Moraxella catarrhalis (assay: Bactericidal activity against Moraxella catarrhalis clinical isolates incubated for 48 hrs by microdilution broth method and standard plating method).
Assay type: functional
Method in brief: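 Broth microdilution in Mueller-Hinton broth, 2-fold series from 500 to 15.6 μg/ml, with DMSO-only controls, 37 °C for 48 h. Wells showing no growth were plated (10 μL) on MH agar. MBC was the lowest concentration giving no growth on plating. Run in quadruplicate.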

Question: Which MBC does the source give for O=C1CC(Sc2cccc(F)c2)N1C(=O)NCc1ccccc1 (racemic) here?
Answer: 100 µg/mL (≈ 303 µM)

Question: How did the MBC turn out when O=C1CC(Oc2ccc(C(F)(F)F)cc2)N1C(=O)NCc1ccccc1 (racemic) was run?
Answer: > 200 µg/mL

Question: How did the MBC turn out when O=C1CC([Se]c2ccccc2)N1C(=O)NCc1ccccc1 (racemic) was run?
Answer: 50 µg/mL (≈ 139 µM)

Question: For C#CCCCC(=O)N1C(=O)CC1Sc1ccccc1 (racemic), which MBC is on record?
Answer: 100 µg/mL (≈ 366 µM)

Question: With O=C1CC(Sc2ccc(F)cc2)N1C(=O)NC(c1ccccc1)c1ccccc1 (racemic) as the molecule, how does the MBC read?
Answer: > 200 µg/mL

Question: O=C1CC(Sc2ccc(F)cc2)N1C(=O)NCC(c1ccccc1)c1ccccc1 (racemic) was tested. Which MBC did it give?
Answer: > 200 µg/mL

Question: For CC(NC(=O)N1C(=O)CC1Sc1ccccc1)c1cccc2ccccc12 (racemic), which MBC is on record?
Answer: > 200 µg/mL

Question: How did the MBC turn out when O=C1CC(Sc2ccc(F)cc2Cl)N1C(=O)NC(c1ccccc1)c1ccccc1 (racemic) was run?
Answer: > 200 µg/mL

Each molecule was assayed on Pseudomonas aeruginosa (assay: Antimicrobial activity against Pseudomonas aeruginosa ATCC 27853 incubated for 48 hrs by microdilution broth method).
Assay type: functional, organism-based
Method in brief: as §1

Question: How did the MIC turn out when O=C1CC(Sc2cccc(F)c2)N1C(=O)NCc1ccccc1 (racemic) was run?
Answer: inactive

These molecules were tested on Staphylococcus aureus (assay: Antimicrobial activity against Staphylococcus aureus ATCC 25923 incubated for 48 hrs by microdilution broth method).
Assay type: functional, organism-based
Method in brief: as §1

Question: O=C1CC(Sc2cccc(F)c2)N1C(=O)NCc1ccccc1 (racemic) was tested. Which MIC did it give?
Answer: inactive

What follows are molecules tested on Klebsiella pneumoniae (assay: Antimicrobial activity against AmpC producing Klebsiella pneumoniae MISC 304 incubated for 48 hrs by microdilution broth method).
Assay type: functional, organism-based
Method in brief: as §1

Question: For O=C1CC(Sc2cccc(F)c2)N1C(=O)NCc1ccccc1 (racemic), which MIC is on record?
Answer: inactive

Each molecule was assayed on Stenotrophomonas maltophilia (assay: Antimicrobial activity against metallo beta-lactamases producing Stenotrophomonas maltophilia GM24 incubated for 48 hrs by microdilution broth method).
Assay type: functional, organism-based
Method in brief: as §1

Question: O=C1CC(Sc2cccc(F)c2)N1C(=O)NCc1ccccc1 (racemic) was tested. Which MIC did it give?
Answer: inactive

The molecules below were run on Escherichia coli (assay: Antimicrobial activity against broad spectrum beta-lactamase producing Escherichia coli GB 8 incubated for 48 hrs by microdilution broth method).
Assay type: functional, organism-based
Method in brief: as §1

Question: O=C1CC(Sc2cccc(F)c2)N1C(=O)NCc1ccccc1 (racemic) was tested. Which MIC did it give?
Answer: inactive

What follows are molecules tested on Enterococcus faecalis (assay: Antimicrobial activity against Enterococcus faecalis ATCC 29212 incubated for 48 hrs by microdilution broth method).
Assay type: functional, organism-based
Method in brief: as §1

Question: With O=C1CC(Sc2cccc(F)c2)N1C(=O)NCc1ccccc1 (racemic) as the molecule, how does the MIC read?
Answer: inactive

Each molecule was assayed on Klebsiella pneumoniae (assay: Antimicrobial activity against extended spectrum beta-lactamase and carbapenemase producing Klebsiella pneumoniae ESBL L174 incubated for 48 hrs by microdilution broth method).
Assay type: functional, organism-based
Method in brief: as §1

Question: O=C1CC(Sc2cccc(F)c2)N1C(=O)NCc1ccccc1 (racemic) was tested. Which MIC did it give?
Answer: inactive

These molecules were tested on Moraxella catarrhalis (assay: Antimicrobial activity against Moraxella catarrhalis clinical isolates incubated for 48 hrs by microdilution broth method).
Assay type: functional
Method in brief: as §1

Question: Which MIC does the source give for O=C1CC(Sc2cccc(F)c2)N1C(=O)NCc1ccccc1 (racemic) here?
Answer: 25 µg/mL (≈ 75.7 µM)

Question: With O=C1CC(Oc2ccc(C(F)(F)F)cc2)N1C(=O)NCc1ccccc1 (racemic) as the molecule, how does the MIC read?
Answer: 50 µg/mL (≈ 137 µM)

Question: How did the MIC turn out when O=C1CC([Se]c2ccccc2)N1C(=O)NCc1ccccc1 (racemic) was run?
Answer: 50 µg/mL (≈ 139 µM)

Question: With C#CCCCC(=O)N1C(=O)CC1Sc1ccccc1 (racemic) as the molecule, how does the MIC read?
Answer: 100 µg/mL (≈ 366 µM)

Question: With O=C1CC(Sc2ccc(F)cc2)N1C(=O)NC(c1ccccc1)c1ccccc1 (racemic) as the molecule, how does the MIC read?
Answer: > 200 µg/mL

Question: For O=C1CC(Sc2ccc(F)cc2)N1C(=O)NCC(c1ccccc1)c1ccccc1 (racemic), which MIC is on record?
Answer: > 200 µg/mL

Question: How did the MIC turn out when CC(NC(=O)N1C(=O)CC1Sc1ccccc1)c1cccc2ccccc12 (racemic) was run?
Answer: > 200 µg/mL

Question: How did the MIC turn out when O=C1CC(Sc2ccc(F)cc2Cl)N1C(=O)NC(c1ccccc1)c1ccccc1 (racemic) was run?
Answer: > 200 µg/mL

These molecules were tested on Citrobacter freundii (assay: Antimicrobial activity against extended spectrum beta-lactamase producing Citrobacter freundii Citro 314 incubated for 48 hrs by microdilution broth method).
Assay type: functional, organism-based
Method in brief: as §1

Question: Which MIC does the source give for O=C1CC(Sc2cccc(F)c2)N1C(=O)NCc1ccccc1 (racemic) here?
Answer: inactive

These molecules were tested on Escherichia coli (assay: Antimicrobial activity against extended spectrum beta-lactamase and carbapenemase producing Escherichia coli ESBL L108 incubated for 48 hrs by microdilution broth method).
Assay type: functional, organism-based
Method in brief: as §1

Question: O=C1CC(Sc2cccc(F)c2)N1C(=O)NCc1ccccc1 (racemic) was tested. Which MIC did it give?
Answer: inactive
